Data as given in ChEMBL document CHEMBL1127826, “Inhibitors of acyl-CoA:cholesterol acyltransferase (ACAT). 7. Development of a series of substituted N-phenyl-N'-[(1-phenylcyclopentyl)methyl]ureas with enhanced hypocholesterolemic activity” (J Med Chem, 1994).

Legend:
Rattus norvegicus [1] = test: Compound was evaluated in experiment 1 for Change in High density lipoproteins at 3.0 (mg/kg) dose; assay type: functional
In short: (§1)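 Chronic model in male Sprague-Dawley rats (200-225 g). Rats were fed chow with peanut oil 5.5%, cholesterol 1.5% and cholic acid ad libitum for 2 weeks. Test article was given by gavage once daily (morning) in the second week, as a CMC/Tween aqueous suspension. Blood was taken by cardiac puncture under ether 24 h after the last dose. Plasma total, HDL and nonHDL cholesterol were measured with an Abbott VP analyzer using dextran sulfate precipitation, reported as mg/dL and % change from control. Controls were cholesterol-fed rats and rats switched to chow in week 2.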

Rattus norvegicus [2] = test: Compound was evaluated in experiment 1 for High density lipoproteins at 0.3 (mg/kg) dose; assay type: functional; in short: as §1
Rattus norvegicus [3] = test: Compound was evaluated in experiment 2 for Change in total cholesterol at 30 (mg/kg) dose; assay type: functional; in short: as §1
Rattus norvegicus [4] = species: Rattus norvegicus; test: Percent change in total cholesterol in peanut oil (5.5%)-, cholic acid (0.3%)-, Cholesterol (1.5%)-fed rats after a single dose.; assay type: functional
In short: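 Male Sprague-Dawley rats (200-225 g), n=5-7/group, given a single oral dose at 4 p.m. as a suspension in 1.5% CMC/0.2% Tween-20 in water (50 mg/kg); controls received vehicle alone. The rats then had free access to chow with peanut oil, cholesterol and cholic acid. At 8 a.m. next day they were bled by cardiac puncture under ether, and serum total cholesterol was measured as % change versus controls (unpaired two-tailed t-test).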

Rattus norvegicus [5] = test: Compound was evaluated in experiment 1 for Change in total cholesterol at 0.3 (mg/kg) dose; assay type: functional; in short: as §1
Rattus norvegicus [6] = test: Compound was evaluated in experiment 1 for Change in High density lipoproteins at 1.0 (mg/kg) dose; assay type: functional; in short: as §1
Rattus norvegicus [7] = test: Compound was evaluated in experiment 1 for Total cholesterol at 10 (mg/kg) dose; assay type: functional; set-up: unit not given beside the values; in short: as §1
Rattus norvegicus [8] = test: Compound was evaluated in experiment 1 for non High density lipoproteins at 0.3 (mg/kg) dose; assay type: functional; in short: as §1
[9] = Solubility at, 0.1 N HCl; assay type: physicochemical; conditions: read-out: S
Rattus norvegicus [10] = test: Compound was evaluated in experiment 1 for non High density lipoproteins at 1.0 (mg/kg) dose; assay type: functional; in short: as §1
Rattus norvegicus [11] = test: Compound was evaluated in experiment 2 for non High density lipoproteins at 30 (mg/kg) dose; assay type: functional
In short: (§2)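 Male Sprague-Dawley rats (200-225 g) were fed chow with peanut oil (5.5%), cholesterol (1.5%) and cholic acid (0.5%) ad libitum for 2 weeks. During week 2 they were gavaged daily each morning with compound in aqueous CMC/Tween suspension. Controls were fed the cholesterol diet for 2 weeks, or switched to chow for week 2. Rats were bled by cardiac puncture under ether 24 h post-dose. Plasma HDL-C was measured after dextran sulfate precipitation, along with nonHDL-C. Values are given in mg/dL and as % change from control.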

Rattus norvegicus [12] = test: Compound was evaluated in experiment 1 for change in non High density lipoprotein at the doses at 1.0 (mg/kg) dose; assay type: functional; in short: as §1
Rattus norvegicus [13] = test: Compound was evaluated in experiment 2 for change in non High density lipoprotein at the doses at 30 (mg/kg) dose; assay type: functional; in short: as §2
Rattus norvegicus [14] = test: Compound was evaluated in experiment 1 for change in non High density lipoprotein at the doses at 3.0 (mg/kg) dose; assay type: functional; in short: as §1
Rattus norvegicus [15] = test: Compound was evaluated in experiment 1 for Total cholesterol at 1.0 (mg/kg) dose; assay type: functional; set-up: unit not given beside the values; in short: as §1
Rattus norvegicus [16] = test: Compound was evaluated in experiment 1 for Total cholesterol at 3.0 (mg/kg) dose; assay type: functional; set-up: unit not given beside the values; in short: as §1
Rattus norvegicus [17] = test: Compound was evaluated in experiment 1 for High density lipoproteins at 3.0 (mg/kg) dose; assay type: functional; in short: as §1
Rattus norvegicus [18] = test: Compound was evaluated in experiment 1 for change in non High density lipoprotein at the doses at 0.3 (mg/kg) dose; assay type: functional; in short: as §1
Rattus norvegicus [19] = test: Compound was evaluated in experiment 1 for Change in High density lipoproteins at 10 (mg/kg) dose; assay type: functional; in short: as §1
Rattus norvegicus [20] = test: Compound was evaluated in experiment 2 for Change in High density lipoproteins at 30 (mg/kg) dose; assay type: functional; in short: as §1
Rattus norvegicus [21] = test: Compound was evaluated in experiment 1 for Total cholesterol at 0.3 (mg/kg) dose; assay type: functional; set-up: unit not given beside the values; in short: as §1
[22] = Solubility at, pH 7.4; assay type: physicochemical; conditions: buffer, read-out: S
Rattus norvegicus [23] = test: Compound was evaluated in experiment 2 for Total cholesterol at 30 (mg/kg) dose; assay type: functional; in short: as §1
Rattus norvegicus [24] = test: Compound was evaluated in experiment 1 for Change in total cholesterol at 3.0 (mg/kg) dose; assay type: functional; in short: as §1
Rattus norvegicus [25] = test: Compound was evaluated in experiment 1 for Change in total cholesterol at 10 (mg/kg) dose; assay type: functional; in short: as §1
Rattus norvegicus [26] = test: Compound was evaluated in experiment 1 for change in non High density lipoprotein at the doses at 10 (mg/kg) dose; assay type: functional; in short: as §1
Rattus norvegicus [27] = test: Compound was evaluated in experiment 1 for Change in High density lipoproteins at 0.3 (mg/kg) dose; assay type: functional; in short: as §1
Rattus norvegicus [28] = test: Compound was evaluated in experiment 2 for High density lipoproteins at 30 (mg/kg) dose; assay type: functional; in short: as §1
Rattus norvegicus [29] = test: Compound was evaluated in experiment 1 for High density lipoproteins at 1.0 (mg/kg) dose; assay type: functional; in short: as §1
Rattus norvegicus [30] = test: Compound was evaluated in experiment 1 for Change in total cholesterol at 1.0 (mg/kg) dose; assay type: functional; in short: as §1
Rattus norvegicus [31] = test: Compound was evaluated in experiment 1 for non High density lipoproteins at 3.0(mg/kg) dose; assay type: functional; in short: as §1
Rattus norvegicus [32] = test: Compound was evaluated in experiment 1 for High density lipoproteins at 10 (mg/kg) dose; assay type: functional; in short: as §1
Rattus norvegicus [33] = test: Compound was evaluated in experiment 1 for non High density lipoproteins at 10 (mg/kg) dose; assay type: functional; in short: as §1
[34] = Solubility at, pH 4.0; assay type: physicochemical; conditions: buffer, read-out: S
Rattus norvegicus [35] = test: Compound was evaluated in experiment 2 for Change in High density lipoproteins at 10 (mg/kg) dose; assay type: functional; in short: as §1
Rattus norvegicus [36] = test: Compound was evaluated in experiment 2 for High density lipoproteins at 3 (mg/kg) dose; assay type: functional; in short: as §1
[37] = Compound was evaluated for the distribution coefficient at pH 7.4; assay type: physicochemical; conditions: octanol/water
Rattus norvegicus [38] = test: Compound was evaluated in experiment 2 for Change in total cholesterol at 10 (mg/kg) dose; assay type: functional; in short: as §1
Rattus norvegicus [39] = test: Compound was evaluated in experiment 2 for Total cholesterol at 1 (mg/kg) dose; assay type: functional; in short: as §1
Rattus norvegicus [40] = test: Compound was evaluated for the percentage change in total cholesterol in peanut oil (5.5%)-cholic acid (0.3%)-cholesterol (1.5%)-fed rat at 30 mg/kg; assay type: functional
Rattus norvegicus [41] = test: Compound was evaluated in experiment 2 for Total cholesterol at 3 (mg/kg) dose; assay type: functional; in short: as §1
Rattus norvegicus [42] = test: Compound was evaluated in experiment 2 for change in non High density lipoprotein at the doses at 10 (mg/kg) dose; assay type: functional; in short: as §1
Rattus norvegicus [43] = test: Compound was evaluated in experiment 2 for non High density lipoproteins at 3 (mg/kg) dose; assay type: functional; in short: as §2
Rattus norvegicus [44] = test: Compound was evaluated in experiment 2 for High density lipoproteins at 10 (mg/kg) dose; assay type: functional; in short: as §1
Rattus norvegicus [45] = test: Compound was evaluated in experiment 2 for Change in total cholesterol at 3 (mg/kg) dose; assay type: functional; in short: as §1
[46] = molecular target: T1, Acyl-CoA:cholesterol acyltransferase (Oryctolagus cuniculus, UniProt Q95214); test: Tested for in vitro inhibition against Acyl coenzyme A:cholesterol acyltransferase of intestinal microsomes in cholesterol-fed rabbits; set-up: species or system Microsome
T1 sequence (Q95214 whole entry): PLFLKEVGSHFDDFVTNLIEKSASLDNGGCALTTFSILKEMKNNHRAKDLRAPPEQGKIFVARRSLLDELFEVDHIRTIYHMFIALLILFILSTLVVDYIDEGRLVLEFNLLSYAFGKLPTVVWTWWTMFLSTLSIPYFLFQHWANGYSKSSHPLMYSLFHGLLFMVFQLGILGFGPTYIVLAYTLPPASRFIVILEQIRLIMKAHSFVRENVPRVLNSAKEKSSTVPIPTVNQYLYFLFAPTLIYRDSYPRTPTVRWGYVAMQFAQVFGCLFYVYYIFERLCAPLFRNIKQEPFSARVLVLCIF
In short: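 Microsomes were prepared from intestine of cholesterol-fed rabbits. ACAT activity was measured using [1-14C]oleoyl-CoA as substrate. Each determination was run in triplicate.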

Rattus norvegicus [47] = test: Compound was evaluated in experiment 2 for non High density lipoproteins at 10 (mg/kg) dose; assay type: functional; in short: as §2
Rattus norvegicus [48] = test: Compound was evaluated in experiment 2 for High density lipoproteins at 1 (mg/kg) dose; assay type: functional; in short: as §1
Rattus norvegicus [49] = test: Compound was evaluated in experiment 2 for non High density lipoproteins at 1 (mg/kg) dose; assay type: functional; in short: as §2
Rattus norvegicus [50] = test: Compound was evaluated in experiment 2 for Change in High density lipoproteins at 3 (mg/kg) dose; assay type: functional; in short: as §1
Rattus norvegicus [51] = test: Compound was evaluated in experiment 2 for Change in High density lipoproteins at 1 (mg/kg) dose; assay type: functional; in short: as §1
Rattus norvegicus [52] = test: Compound was evaluated in experiment 2 for change in non High density lipoprotein at the doses at 3 (mg/kg) dose; assay type: functional; in short: as §1
Rattus norvegicus [53] = test: Compound was evaluated in experiment 2 for Total cholesterol at 10 (mg/kg) dose; assay type: functional; in short: as §1

## CC(C)c1cccc(C(C)C)c1NC(=O)NCC1(c2ccc(N(C)C)cc2)CCCC1.Cl [NEVANIMIBE HYDROCHLORIDE]
Rattus norvegicus [1]
  Change HDL -C: 38%
Rattus norvegicus [2]
  HDL-C: 17
Rattus norvegicus [3]
  Change TC: -69%
Rattus norvegicus [4]
  Delta TC: -77%
Rattus norvegicus [5]
  Change TC: -20%
Rattus norvegicus [6]
  Change HDL -C: 32%
Rattus norvegicus [7]
  TC: 115
Rattus norvegicus [8]
  Non-HDL-C: 235
[9]
  solubility: 6400 µg/mL
Rattus norvegicus [10]
  Non-HDL-C: 206
Rattus norvegicus [11]
  Non-HDL-C: 56
Rattus norvegicus [12]
  Change non HDL-C: -32%
Rattus norvegicus [13]
  Change non HDL-C: -80%
Rattus norvegicus [14]
  Change non HDL-C: -23%
Rattus norvegicus [15]
  TC: 222
Rattus norvegicus [16]
  TC: 251
Rattus norvegicus [17]
  HDL-C: 16
Rattus norvegicus [18]
  Change non HDL-C: -22%
Rattus norvegicus [19]
  Change HDL -C: 167%
Rattus norvegicus [20]
  Change HDL -C: 177%
Rattus norvegicus [21]
  TC: 252
[22]
  solubility: < 50 µg/mL
Rattus norvegicus [23]
  TC: 91
Rattus norvegicus [24]
  Change TC: -20%
Rattus norvegicus [25]
  Change TC: -64%
Rattus norvegicus [26]
  Change non HDL-C: -72%
Rattus norvegicus [27]
  Change HDL -C: 44%
Rattus norvegicus [28]
  HDL-C: 36
Rattus norvegicus [29]
  HDL-C: 15
Rattus norvegicus [30]
  Change TC: -29%
Rattus norvegicus [31]
  Non-HDL-C: 235
Rattus norvegicus [32]
  HDL-C: 31
Rattus norvegicus [33]
  Non-HDL-C: 84
[34]
  solubility: 1330 µg/mL

## CC(C)c1cccc(C(C)C)c1NC(=O)NCC1(c2cccc(CN(C)C)c2)CCCC1
Rattus norvegicus [3]
  Change TC: -66%
Rattus norvegicus [4]
  Delta TC: -22%
Rattus norvegicus [35]
  Change HDL -C: 77%
Rattus norvegicus [36]
  HDL-C: 17
[37]
  logD: 4.8
Rattus norvegicus [38]
  Change TC: -33%
Rattus norvegicus [11]
  Non-HDL-C: 68
Rattus norvegicus [39]
  TC: 292
Rattus norvegicus [13]
  Change non HDL-C: -76%
Rattus norvegicus [40]
  Delta TC: -55%
Rattus norvegicus [41]
  TC: 229
Rattus norvegicus [42]
  Change non HDL-C: -38%
Rattus norvegicus [20]
  Change HDL -C: 154%
Rattus norvegicus [43]
  Non-HDL-C: 212
Rattus norvegicus [44]
  HDL-C: 23
Rattus norvegicus [45]
  Change TC: -23%
[46]
  IC50: 63 nM
Rattus norvegicus [23]
  TC: 101
Rattus norvegicus [47]
  Non-HDL-C: 177
Rattus norvegicus [48]
  HDL-C: 14
Rattus norvegicus [49]
  Non-HDL-C: 278
Rattus norvegicus [28]
  HDL-C: 33
Rattus norvegicus [50]
  Change HDL -C: 31%
Rattus norvegicus [51]
  Change HDL -C: 8%
Rattus norvegicus [52]
  Change non HDL-C: -25%
Rattus norvegicus [53]
  TC: 200
